The structures appear in SMILES notation.

Assay [1] deals with RKO. As to the kind of experiment: Cytotoxicity against proliferating RKOp27 cells after 72 hrs by Alamar Blue assay. It counts as functional, cell-based. The note with it: Homo sapiens. Put shortly:
(§1)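 Human colon carcinoma RKOp27 line carrying ponasterone-A-inducible p27kip1. Induction gives G1-arrested cells, and uninduced cells stay proliferating. Viability was read as metabolic activity by Alamar Blue. IC50 values are the mean ± SD of two independent experiments, each with quadruplicate samples per concentration.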

For assay [2], the system named is RKO. Nature of the assay: Cytotoxicity against cell cycle arrested RKOp27 cells after 72 hrs by alamar blue assay. Particulars: Homo sapiens. It counts as functional, cell-based. Summed up:
as §1
A general note: Alamar Blue is a resazurin reagent that responds to reducing activity.

The next assay has as its target Tubulin (Bos taurus). Nature of the assay: Inhibition of [3H]colchicine binding to beta tubulin.
A further assay concerns the target Tubulin (Bos taurus, UniProt Q6B856+Q862L2+Q862F3). As to the kind of experiment: Inhibition of MAP containing bovine brain tubulin polymerization. It counts as functional.
Assay [3] relates to RKO. As to the kind of experiment: Cytotoxicity against RKOp27 cells at 30 uM after 72 hrs by alamar blue assay. The class given is functional, cell-based. The note with it: Homo sapiens.

With `Cc1nc2ccccc2n1-c1csc(Nc2cccc(Br)c2)n1`, the concentration for half-maximal inhibition (IC50) (usually the concentration at which inhibition is half-maximal) in the assay with RKO [1] is 36 µM; in the assay on RKO [2], 85 µM.

On to `COc1cccc(Nc2nc(-n3ccnc3C)cs2)c1`, for which the concentration for half-maximal inhibition (IC50) in the assay with RKO [1] is 22.5 µM; with RKO [2], more than 100 µM.

Regarding `COc1ccc(Nc2nc(-n3cnc4ccccc43)cs2)cc1`, the IC50 with RKO [1] and in the assay on RKO [2] was more than 100 µM each time.

Regarding `Cc1ccc(Nc2nc(-n3cc(C)nc3C)cs2)cc1`, the figures for the IC50 in the assay on RKO [1], in the assay on RKO [2] and on Tubulin (Bos taurus) were 0.2 µM, more than 100 µM and 6.25 µM, respectively.

For `Cc1nc2ccccc2n1-c1csc(Nc2ccc(S(N)(=O)=O)cc2)n1`, the IC50 in the assay with RKO [1] was found to be 45 µM; in the assay on RKO [2] it was 95 µM.

Turning to `Cc1cn(-c2csc(Nc3cccc(Br)c3)n2)c(C)n1`, the IC50 with RKO [1] and with RKO [2] was more than 100 µM throughout.

With `c1ccc(Nc2nc(-n3ccnc3)cs2)cc1`, the concentration for half-maximal inhibition (IC50) with RKO [1] and in the assay on RKO [2] was more than 100 µM throughout.

Turning to `Cc1nccn1-c1csc(Nc2ccc(S(N)(=O)=O)cc2)n1`, the results for the IC50 in the assay on RKO [1] and with RKO [2] were 49 µM and more than 100 µM, respectively.

With `COc1ccc(Nc2nc(-n3ccnc3)cs2)cc1`, the IC50 in the assay with RKO [1] and with RKO [2] was more than 100 µM each time.

With `COc1cccc(Nc2nc(-n3cc(C)nc3C)cs2)c1`, the IC50 in the assay on RKO [1] came out at 22.5 µM; with RKO [2] it was 60 µM.

For the compound `Brc1ccc(Nc2nc(-n3cnc4ccccc43)cs2)cc1`, the IC50 was more than 100 µM in the assay on RKO [1], more than 100 µM in the assay on RKO [2] and 100 µM at Tubulin (Bos taurus).

In the case of `Cc1nccn1-c1csc(Nc2cccc(Br)c2)n1`, the IC50 in the assay with RKO [1] and with RKO [2] was more than 100 µM each time.

As to `COc1cccc(Nc2nc(-n3c(C)nc4ccccc43)cs2)c1`, the IC50 was 40 µM in the assay with RKO [1] and 60 µM in the assay on RKO [2].

On to `COc1cc2c(c(OC)c1OC)-c1ccc(OC)c(=O)cc1[C@@H](NC(C)=O)CC2` [COLCHICINE], for which the 50% inhibitory concentration (IC50) in the assay with RKO [1] was 0.016 µM; in the assay on RKO [2], more than 5 µM.

On to `Cc1nc(C)c(-c2csc(Nc3ccc(Br)cc3)n2)s1`, for which the IC50 in the assay with RKO [1] is 0.7 µM; in the assay with RKO [2], 30 µM; on Tubulin (Bos taurus), 1 µM.

In the case of `COc1ccc(Nc2nc(-n3ccnc3C)cs2)cc1`, the IC50 is 1.6 µM with RKO [1], more than 100 µM with RKO [2] and 8 µM on Tubulin (Bos taurus).

Regarding `Cc1ccc(Nc2nc(-n3ccnc3C)cs2)cc1`, the 50% inhibitory concentration (IC50) in the assay on RKO [1] was 0.45 µM; with RKO [2] it was more than 100 µM; against Tubulin, 3 µM; at Tubulin (Bos taurus), 0.75 µM.

In the case of `Cc1nccn1-c1csc(Nc2ccccc2)n1`, the 50% inhibitory concentration (IC50) in the assay on RKO [1] was 32.5 µM; with RKO [2], more than 100 µM.

For the compound `Cc1nccn1-c1csc(Nc2ccc(Br)cc2)n1`, the results for the 50% inhibitory concentration (IC50) in the assay with RKO [1] and in the assay on RKO [2] were 30 µM and more than 100 µM, respectively. Moreover, the Activity result in the assay with RKO [3] is “Not toxic”.

Take `COc1ccc(Nc2nc(-n3cc(C)nc3C)cs2)cc1`: the IC50 was 0.25 µM in the assay on RKO [1], more than 100 µM in the assay with RKO [2] and 7.5 µM on Tubulin (Bos taurus).

`COc1ccc(Nc2nc(-n3c(C)nc4ccccc43)cs2)cc1`: the concentration for half-maximal inhibition (IC50) in the assay on RKO [1] amounted to 0.025 µM; with RKO [2], 52.5 µM; against Tubulin, 1.25 µM; on Tubulin (Bos taurus), 0.75 µM.

On to `Cc1nc2ccccc2n1-c1csc(Nc2ccccc2)n1`, for which the IC50 in the assay with RKO [1] is 40 µM; with RKO [2] it was 50 µM.

Consider `c1ccc(Nc2nc(-n3cnc4ccccc43)cs2)cc1`, for which the 50% inhibitory concentration (IC50) in the assay with RKO [1] and in the assay on RKO [2] was more than 100 µM each time.

For `Cc1nc2ccccc2n1-c1csc(Nc2ccc(Br)cc2)n1`, the IC50 amounted to 0.09 µM with RKO [1], 60 µM in the assay with RKO [2], 1.2 µM on Tubulin and 1.25 µM at Tubulin (Bos taurus).

Regarding `COc1cc([C@@H]2c3cc4c(cc3[C@H](O)[C@H]3COC(=O)[C@H]23)OCO4)cc(OC)c1OC` [PODOFILOX], the half-inhibitory concentration (IC50) was 0.029 µM in the assay on RKO [1] and more than 0.5 µM in the assay with RKO [2].

With `Cc1cn(-c2csc(Nc3ccc(Br)cc3)n2)c(C)n1`, the IC50 with RKO [1] is 0.4 µM; in the assay on RKO [2] it was 45 µM; at Tubulin (Bos taurus), 4 µM.

The values above are taken from ChEMBL document CHEMBL1137258 (J Med Chem, 2006).
